# IDH1 mut inh – inhibitors of human IDH1 R132H. IDH1 R132H reductase, diaphorase/resazurin fluorescence, 60 min. O75874. inhibition, % at 10 µM. 0.18% of 70,000 active; in the data active = inhibition above about 34%; inconclusive = no clear call, values can overlap the other calls; inactive = below about 11%
# Target sequence (O75874 whole entry R132H): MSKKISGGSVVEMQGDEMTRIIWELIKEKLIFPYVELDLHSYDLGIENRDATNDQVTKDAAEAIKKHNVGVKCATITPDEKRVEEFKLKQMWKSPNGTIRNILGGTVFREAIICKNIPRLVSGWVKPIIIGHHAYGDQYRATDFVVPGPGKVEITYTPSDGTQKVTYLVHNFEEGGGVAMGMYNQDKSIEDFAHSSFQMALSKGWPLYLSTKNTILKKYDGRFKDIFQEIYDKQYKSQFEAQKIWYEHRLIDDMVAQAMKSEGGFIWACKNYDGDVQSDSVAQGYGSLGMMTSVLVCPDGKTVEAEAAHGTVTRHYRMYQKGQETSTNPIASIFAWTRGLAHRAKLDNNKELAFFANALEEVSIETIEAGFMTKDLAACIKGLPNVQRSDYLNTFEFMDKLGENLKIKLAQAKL
# T cruzi growth-1 – inhibitors of T. cruzi proliferation; T. cruzi beta-gal in NIH3T3, GalScreen luminescence, 90 h; inhibition, % at 8.34 µM; 5.9% of 77,000 active; AID 624255;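 active = mean inhibition above about 93%, with at least 55% of replicates each passing it, limit read from the data, passing the limit was not always enough; inconclusive = only one of those two conditions holds; inactive = neither condition holds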
# GASC1 inh – KDM4C (human) demethylase inhibition | Q9H3R0 | GST-KDM4C 2-372, H3K9me3 peptide, LANCE TR-FRET | inhibition, % at 12.5 µM | 0.15% of 96,000 active;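 active = mean replicate inhibition above about 25%, with at least 55% of replicates also reaching it, limit read from the data, passing the limit was not always enough; inconclusive = only one of those two conditions met; inactive = neither condition met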
#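 Assay system: GST-GASC-1 enzyme fragment 2-372 | Amount: 10 nM enzyme | Medium: HEPES buffer, pH 7.5, plus ascorbate | Reagent: H3K9me3 peptide substrate, Fe(II), 2-oxoglutarate | Doses: Single-point compound screen | Incubation: 30 min demethylation and 1 h detection at room temperature | Measured by: LANCE TR-FRET, excitation 340 nm, emissions 618 and 671 nm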
# T cruzi growth-2 – blocks T. cruzi growth in NIH3T3 host cells; T. cruzi beta-gal in NIH3T3, GalScreen luminescence, 90 h; 72% of 5,600 active; shares compounds with T cruzi growth-1; inhibition, % at 8.35 µM;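 active = mean replicate inhibition above about 95% and at least 55% of replicates individually reaching it, limit read from the data; inconclusive = only one of the two criteria is met; inactive = neither criterion is met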
# T cruzi growth-3 – inhibitors of T. cruzi proliferation; shares compounds with T cruzi growth-1; T. cruzi beta-gal in NIH3T3, GalScreen luminescence, 90 h; inhibition, % at 2.09 µM; 21% of 5,600 active;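 active = mean inhibition above about 95%, with at least 55% of replicates also reaching it, limit read from the data; inconclusive = meets just one of the two conditions; inactive = meets neither condition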
# NIH3T3 tox – kills mouse NIH/3T3 fibroblasts. NIH/3T3 viability, CellTiter-Glo ATP luminescence, 90 h. 14% of 5,600 active. shares compounds with T cruzi growth-1. AID 651742. cytotoxicity (signal decrease), % at 8.35 µM;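 active = mean signal decrease across replicates above about 35% based on untreated-well scatter, with enough replicates individually passing, limit read from the data; inconclusive = no rule stated though some were filed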
# 3T3 cytotox 2 – cytotoxicity in mouse NIH/3T3 fibroblasts | shares compounds with T cruzi growth-1 | NIH/3T3 viability, CellTiter-Glo ATP luminescence, 90 h | inhibition, % at 24.9 µM | 56% of 5,600 active | AID 651744;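 active = mean loss of cell viability signal at or above a set limit, and enough replicates individually reaching it; inconclusive = meets only the mean limit or only the replicate share; inactive = meets neither condition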
# A number is an active result; . = inactive; ? = inconclusive; / = no result given. The full list was thinned out, with hits kept by preference.
SMILES,IDH1 mut inh,T cruzi growth-1,GASC1 inh,T cruzi growth-2,T cruzi growth-3,NIH3T3 tox,3T3 cytotox 2
CCc1ccc(-n2c(C)nnc2SCC(=O)Nc2ccc(Cl)cc2Cl)cc1,.,/,/,/,/,/,/
COCCNC(=S)N1CCN(Cc2ccco2)CC1,.,/,/,/,/,/,/
CC(C)NC(=O)Nc1ccc2c(c1)C(=O)N([C@H](C)CO)C[C@@H](C)[C@@H](CN(C)C(=O)Nc1ccccc1)OCCCC[C@@H](C)O2,.,.,.,/,/,/,/
N#C[C@@H]1[C@@H](c2ccc(C#CC3CCCC3)cc2)[C@@H](CO)N1C(=O)c1cccc(F)c1,/,/,.,/,/,/,/
C[C@H](CO)N1C[C@H](C)[C@@H](CN(C)S(=O)(=O)c2cccc(F)c2)Oc2ncc(C#CC3CCCC3)cc2C1=O,.,119,.,104,.,.,98
C[C@H]1CN([C@@H](C)CO)C(=O)c2cc(NS(=O)(=O)c3ccc(Cl)cc3)ccc2O[C@@H]1CN(C)Cc1ccc(Oc2ccccc2)cc1,.,?,.,108,.,.,105
CCCC#Cc1ccc([C@@H]2[C@H]3CN(Cc4ccncc4)CCCCN3[C@H]2CO)cc1,/,?,.,96.5,.,36.6,105.7
C/C=C/c1ccc([C@@H]2[C@@H](C#N)N(c3nc(CC)cs3)[C@@H]2CO)cc1,/,.,.,/,/,/,/
C[C@@H]1CN([C@H](C)CO)C(=O)c2cc(NS(=O)(=O)c3ccccc3)ccc2O[C@@H](C)CCCCO[C@H]1CN(C)S(=O)(=O)c1ccccc1,/,.,.,/,/,/,/
C[C@@H]1CCCCO[C@@H](CN(C)C(=O)Cc2ccccc2)[C@@H](C)CN([C@@H](C)CO)C(=O)c2cc(NS(=O)(=O)c3ccc(F)cc3)ccc2O1,/,.,.,/,/,/,/
C[C@@H]1CN([C@@H](C)CO)C(=O)c2cc(C#CC3CCCCC3)cnc2O[C@H]1CN(C)S(=O)(=O)c1ccc(F)cc1,.,101,.,105,98,.,99
O=C(C[C@H]1CC[C@@H]2[C@H](COC[C@@H](O)CN2C(=O)Nc2cc(Cl)cc(Cl)c2)O1)NCC1CCCCC1,/,.,.,/,/,/,/
CC(C)NC(=O)Nc1ccc2c(c1)C(=O)N([C@H](C)CO)C[C@@H](C)[C@@H](CN(C)C(=O)Nc1ccc(C(F)(F)F)cc1)OCCCC[C@@H](C)O2,/,105,.,104,.,.,.
CCCC#Cc1ccc2c(c1)O[C@H](CN(C)S(=O)(=O)c1cccc(OC)c1)[C@@H](C)CN([C@@H](C)CO)S2(=O)=O,.,/,.,/,/,/,/
Cc1ccc(S(=O)(=O)Nc2ccc3c(c2)C(=O)N([C@@H](C)CO)C[C@@H](C)[C@@H](CN(C)C(=O)C2CCCCC2)OCCCC[C@@H](C)O3)cc1,.,.,.,/,/,/,/
C[C@H](CO)N1C[C@H](C)[C@H](CN(C)C(=O)Nc2cccc3ccccc23)Oc2ccc(NC(=O)Nc3ccccc3)cc2CC1=O,.,.,.,/,/,/,/
O=C(Nc1cc(Cl)cc(Cl)c1)N[C@H]1CC[C@H](CCNS(=O)(=O)c2cccc(F)c2)O[C@H]1CO,.,176,.,104,.,.,57
C[C@@H]1CCCCO[C@@H](CN(C)C(=O)Nc2ccc(C(F)(F)F)cc2)[C@@H](C)CN([C@H](C)CO)C(=O)c2cc(NC(=O)Nc3ccc(C(F)(F)F)cc3)ccc2O1,/,116,.,108,.,.,?
COc1ccc(-c2cnc3c(c2)C(=O)N([C@@H](C)CO)C[C@H](C)[C@@H](CN(C)C(=O)C2CCC2)O3)cc1,.,.,.,/,/,/,/
CCCC#Cc1ccc([C@H]2[C@H](CO)N3CCCCN(CC4CC4)C[C@@H]23)cc1,/,98.4,/,109.0,.,?,105.2
O=C(C[C@@H]1C[C@H]2c3cc(NC(=O)c4cccnc4)ccc3O[C@H]2[C@@H](CO)O1)NCCc1ccccc1,.,.,.,/,/,/,/
C[C@@H]1CN([C@@H](C)CO)C(=O)c2cc(C#CCN(C)C)cnc2O[C@@H]1CN(C)S(=O)(=O)c1ccccc1,.,.,.,/,/,/,/
CCCC#Cc1ccc2c(c1)O[C@@H](CN(C)C(=O)COC)[C@@H](C)CN([C@H](C)CO)S2(=O)=O,.,.,.,/,/,/,/
CC(=O)N(C)C[C@H]1Oc2ncc(C3=CCCC3)cc2C(=O)N([C@H](C)CO)C[C@@H]1C,.,.,.,/,/,/,/
O=C(C[C@@H]1CC[C@H](NC(=O)C2CCOCC2)[C@@H](CO)O1)NCc1ccccc1Cl,.,.,.,/,/,/,/
SMILES,IDH1 mut inh,T cruzi growth-1,GASC1 inh,T cruzi growth-2,T cruzi growth-3,NIH3T3 tox,3T3 cytotox 2
CS(=O)(=O)N(CC(=O)Nc1cccnc1)c1cccc(Br)c1,.,/,/,/,/,/,/
O=C1C=CC(O)(/C=C/C(=O)O[C@@H]2[C@@H](O)[C@H](Oc3ccc(O)cc3)O[C@H](CO)[C@H]2O)C=C1,.,/,/,/,/,/,/
CCCC#Cc1ccc2c(c1)O[C@@H](CN(C)C(=O)C1CC1)[C@H](C)CN([C@@H](C)CO)S2(=O)=O,.,.,.,/,/,/,/
COc1ccc(NC(=O)N(C)C[C@H]2OCCCC[C@@H](C)Oc3ccc(NC(=O)Nc4ccc(C(F)(F)F)cc4)cc3C(=O)N([C@@H](C)CO)C[C@@H]2C)cc1,/,.,.,/,/,/,/
C[C@H](CO)N1C[C@H](C)[C@H](CN(C)C(=O)Cc2ccncc2)Oc2ncc(C#Cc3ccccc3F)cc2C1=O,.,.,.,/,/,/,/
O=C(Cc1cccnc1)N1CC(=O)N2[C@@H](CO)[C@H](c3ccc(C4=CCCC4)cc3)[C@@H]2C1,/,/,.,/,/,/,/
Cc1ccccc1-c1ccc([C@H]2[C@H](CO)N3CCCCN(S(C)(=O)=O)C[C@@H]23)cc1,/,109,.,96,.,.,35
C[C@H]1CCCCO[C@@H](CN(C)C(=O)Nc2ccc(C(F)(F)F)cc2)[C@@H](C)CN([C@@H](C)CO)C(=O)c2cc(NC(=O)Nc3ccc(F)cc3)ccc2O1,.,114,.,108,106,.,.
CC(=O)Nc1ccc(S(=O)(=O)NC2(C(F)(F)F)C(=O)N(c3ccc(C(C)C)cc3)C(C)=C2C(C)=O)cc1 (stereo not given),.,/,/,/,/,/,/
COc1ccc(NC(=O)N(C)C[C@H]2Oc3c(NC(=O)C4CCOCC4)cccc3C(=O)N([C@@H](C)CO)C[C@H]2C)cc1,/,.,.,/,/,/,/

# Screening results as filed in PubChem.
